PPC-1+TRAIL kill – kills PPC-1 cancer cells in the presence of TRAIL | cell killing (% activity), % at 4 µM or 5 µM | PPC-1 cells + TRAIL, ATPLite viability luminescence | AID 1443 | hit rate 0.41% among 220,000;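 active = cell killing above 50% in the first pass at 4 µM, then a duplicate retest at 5 µM averaging 50% or more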
STAT3 blocker – reduces IL-6 driven STAT3 reporter signal. U3A cells, IL-6 STAT3-luciferase reporter, luminescence; host cell line lacks STAT1. inhibition, % at 5.5 µM. hit rate 0.89% among 190,000. AID 862;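 active = inhibition above the mean inhibition across all screened compounds plus 3 SD, cut at about 44% in these data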
TRAIL sens C8 – caspase-8 TRAIL sensitization. AID 624354. hit rate 1% among 360,000. NB7+C8 cells + TRAIL, ATPlite viability luminescence. inhibition (viability loss, TRAIL sensitization), % at 10 µM;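 active = compounds causing at least 50% loss of cell viability in the single-dose screen, relative to plate controls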
STAT1 inh – reduces IFN-gamma driven STAT1 reporter signal. inhibition, % at 5.5 µM. hit rate 0.35% among 200,000. AID 920. NIH 3T3 STAT1-luciferase reporter, luminescence;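 active = inhibition above a set limit, the mean inhibition across all tested compounds plus 3 SD, cut at about 34% in these data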
STAT3 activator – STAT3 signaling activation; activation (% of control), % at 5.6 µM; U3A cells, IL-6 STAT3-luciferase reporter, luminescence; 100% = signal with IL-6 EC80 alone; hit rate 0.91% among 190,000; AID 871;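 active = activation above the screen-wide mean of compound activation plus 3 SD, cut at about 130% in these data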
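Assay system – human STAT1-deficient U3A cells with stable STAT3-luciferase reporter · Also added – IL-6 (33 ng/mL) · Schedule – compound 1 h, then IL-6 6 h at 37 °C · Technique – reporter luminescence signal · Evaluation – % activation versus median of IL-6-stimulated wells · Benchmarks – IL-6-only wells as 100% reference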
PPC1 cytotox – PPC-1 cell cytotoxicity | cytotoxicity, % at 5 µM | PPC-1 viability, ATPlite luminescence, overnight | AID 1447 | hit rate 50% among 1,200 | shares compounds with PPC-1+TRAIL kill;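 active = reconfirmed compounds whose average cytotoxicity reaches 50% or more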
Large screens that a line does not name were inactive (follow-up assays come after a bar, where shown). The list is not random: actives were taken first. Their share in the collection is about 1.8%.

COc1ccc(-c2cc(=O)c3c(O)c(OC)c(O)cc3o2)cc1	PPC-1+TRAIL kill 64, TRAIL sens C8 70 (no result: STAT3 blocker, STAT3 activator) | PPC1 cytotox 64
CCCCN(CC)CCNC(=O)c1cc2c(-c3ccc(Cl)cc3)nn(C)c2s1	none (no result: PPC-1+TRAIL kill, STAT3 blocker, STAT1 inh, STAT3 activator)
CC(C)N(Cc1ccccc1)C(=O)COC(=O)c1c(F)cccc1F	none (no result: PPC-1+TRAIL kill, STAT3 blocker, STAT1 inh, STAT3 activator)
Cc1ccc(-n2nc(C)cc2NC(=O)CC#N)cc1	none
CCc1ccc2oc(-c3cccc(N)c3)nc2c1	TRAIL sens C8 82 | PPC1 cytotox inactive
O=C(Nc1ccc(Oc2cccnc2)cc1)c1cccc([N+](=O)[O-])c1	none
COc1ccccc1CCNC(=O)CCn1c(=O)c2cccn2c2ccc(F)cc21	none (no result: PPC-1+TRAIL kill, STAT3 blocker, STAT1 inh, STAT3 activator)
COc1ccc(N=Nc2nc3ccc(Br)cc3n2C)cc1	PPC-1+TRAIL kill 76, TRAIL sens C8 80 | PPC1 cytotox 72
CCOC(=O)c1c(NC(=O)C2COc3ccccc3O2)sc2c1CC(C)(C)NC2(C)C (stereo not given)	none
COc1cc(/C=C(/C(=O)c2cccs2)c2nc3ccccc3[nH]2)ccc1O	STAT3 activator 136 | PPC1 cytotox inactive
N#Cc1nc(-c2ccco2)oc1N1CCC(C(N)=O)CC1	none | PPC1 cytotox inactive
NC(=O)c1ccc(-c2noc(-c3cccc(Cl)c3)n2)cc1	none (no result: PPC-1+TRAIL kill, STAT3 blocker, STAT1 inh, STAT3 activator)
Cc1ccccc1N(Cc1cc(=O)[nH]c2ccccc12)C(=O)CCl	none (no result: PPC-1+TRAIL kill, STAT3 blocker, STAT1 inh, STAT3 activator)
Cc1cccc(NCc2ccccc2O)c1C	none
C#CCOCCOCCOCCNc1nc(N2CCN(C(=O)Cn3cc(CC(C)O)nn3)CC2)nc(N2CCN(C(=O)[C@H](C)n3cc(CCC(=O)O)nn3)CC2)n1 (stereo not given in full)	none (no result: PPC-1+TRAIL kill, STAT3 blocker, STAT1 inh, STAT3 activator)
O=C(NCc1cccnc1)C1CCCN(S(=O)(=O)c2ccccc2)C1 (stereo not given)	none | PPC1 cytotox inactive
CCC(C)(C)c1ccc(OCCCC[n+]2cccc(C)c2C)c(C(C)(C)CC)c1	PPC-1+TRAIL kill 62 (no result: STAT3 blocker, STAT1 inh, STAT3 activator) | PPC1 cytotox 58
CCCCN1C(=O)C(CC(=O)NCc2cccs2)CC(C(=O)N(C(C)C)C(C)C)=C1C (stereo not given)	none (no result: PPC-1+TRAIL kill, STAT3 blocker, STAT1 inh, STAT3 activator)
CC(=O)N1CCN(Cc2nc3cc(Cl)ccc3c(=O)[nH]2)CC1	none
COn1c(SCC(N)=O)nc2ccccc2c1=O	none
O=C(Nc1ccc(N2CCN(C(=O)c3cccs3)CC2)cc1)c1ccc(Br)o1	none (no result: PPC-1+TRAIL kill, STAT3 blocker, STAT1 inh, STAT3 activator)
c1ccc2c(-c3c[nH]c4ccccc34)c3ccccc3nc2c1	none
O=C1c2ccccc2-c2nnc(-c3ccc(O)cc3)cc21	PPC-1+TRAIL kill 69, STAT3 blocker 72, STAT1 inh 48 | PPC1 cytotox 64
Cc1ccc(-c2cc3c(nn2)-c2ccccc2C3=O)cc1	PPC-1+TRAIL kill 90, TRAIL sens C8 93 (no result: STAT3 blocker, STAT1 inh, STAT3 activator) | PPC1 cytotox 92
COc1ccc(C(C)NC(=O)CC23CC4CC(CC(C4)C2)C3)cc1 (stereo not given)	none (no result: PPC-1+TRAIL kill, STAT3 blocker, STAT1 inh, STAT3 activator)
Cc1ccccc1NC(=O)c1nc[nH]c1C(=O)NCc1ccccc1	none | PPC1 cytotox inactive
Cc1ccc(N/C=C/C(=O)c2cccs2)cc1	PPC-1+TRAIL kill 86, STAT3 blocker 98, TRAIL sens C8 88, STAT1 inh 83 | PPC1 cytotox 85
O=C(NCC1CCCO1)c1nn2c(C(F)(F)F)cc(-c3cc(Br)cs3)nc2c1Br (stereo not given)	none (no result: PPC-1+TRAIL kill, STAT3 blocker, STAT1 inh, STAT3 activator)
COc1ccc(-c2c(-c3cc(OC)cc(OC)c3)n(C)c3ccc(Br)cc23)cc1	none (no result: PPC-1+TRAIL kill, STAT3 blocker, STAT1 inh, STAT3 activator)
Cc1cc(C)c(C#N)c(SCc2nc3ccccc3c(=O)[nH]2)n1	PPC-1+TRAIL kill 80, TRAIL sens C8 77 | PPC1 cytotox 79
CCC(C)(C)c1ccc(OCCCC[n+]2ccc(C)cc2)c(C(C)(C)CC)c1	none (no result: TRAIL sens C8)
O=C(/C=C\Nc1ccc2c(c1)OCO2)c1cccs1	PPC-1+TRAIL kill 82, STAT3 blocker 90, TRAIL sens C8 78, STAT1 inh 65 | PPC1 cytotox 82
O=C(N/N=C/c1ccccc1[N+](=O)[O-])c1ccc2c(c1)OCCO2	PPC-1+TRAIL kill 93, TRAIL sens C8 93 (no result: STAT3 blocker, STAT1 inh, STAT3 activator) | PPC1 cytotox 93
CC[C@@]1(C(=O)OC)N[C@H](CN(C)S(=O)(=O)c2ccc(OC)cc2)[C@@H]2C(=O)N(C)C(=O)[C@@H]21	none (no result: PPC-1+TRAIL kill, STAT3 blocker, STAT1 inh, STAT3 activator)
O=C(c1cnccn1)N1CCc2c([nH]c3ccccc23)C1c1cccc(Cl)c1 (stereo not given)	none
C/C(=N\NC(=O)c1ccc2c(c1)OCCO2)c1ccccc1	PPC-1+TRAIL kill 65 (no result: STAT3 blocker, STAT1 inh, STAT3 activator) | PPC1 cytotox 64
O=C(/C=C\Nc1ccc2c(c1)OCO2)c1ccc2c(c1)OCO2	PPC-1+TRAIL kill 85, STAT3 blocker 60, TRAIL sens C8 83, STAT1 inh 51 | PPC1 cytotox 84
Cc1occc1C(=O)O/N=C(\N)c1ccccc1	PPC-1+TRAIL kill 57, TRAIL sens C8 70 (no result: STAT3 blocker, STAT1 inh, STAT3 activator) | PPC1 cytotox 55

Screening data from PubChem.
